# According to publication PMC4911243 (Cancer research, 2016):
# Legend:
# [1] = test system: Notch-independent cell lines (refractory to DAPT); assay: Colony formation assay, Notch-independent cell lines; assay type: cell-based, human; conditions: cells refractory to DAPT
# [2] = test system: HES1 promoter occupancy in OE33 and 786-0 cells; assay: ChIP assay on the HES1 promoter; assay type: cell-based, human; conditions: DAPT 15 μM, IMR-1 25 μM
# Procedure, shortened: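 OE33 and 786-0 cells were exposed to DAPT, test compound or DMSO vehicle. Chromatin immunoprecipitation used the indicated antibodies against NTC components, and HES1 promoter occupancy was assessed.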
# [3] = biological target: Notch ternary complex (CSL, Notch1, Maml1 on DNA) (Homo sapiens, UniProt P46531); assay: in vitro Notch ternary complex; assay type: biochemical; conditions: for IC50: in vitro NTC assay, dose-response
# Notch1 (NICD) = Notch1 (NICD) (Homo sapiens, UniProt P46531); assay: Surface plasmon resonance, binding to NICD; conditions: for mode of binding to Notch1: SPR sensorgrams, dissociation to baseline; for Kd: SPR, equilibrium approach, 1:1 binding model, wild type NICD
# Procedure, shortened: (§1)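 NICD (wild type or point mutant) was amine-coupled to a CM5 chip. Runs were on a Biacore T200 at 25 °C in 10 mM PBS pH 7.5 with 5% DMSO as running buffer. Signals were corrected against a DMSO control. Dissociation was followed under buffer flow. KD came from equilibrium response (Req) versus test compound concentration, fitted to a 1:1 binding model.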
# [4] = Plasma pharmacokinetic profile in mice; assay type: in vivo, male C57 BL/6 mice; conditions: for signal in plasma: after IMR-1 i.v. 2 mg/kg and i.p. 100 mg/kg, any time point
# Procedure, shortened: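 Male C57BL/6 mice received a single test compound dose, either 2 mg/kg i.v. or 100 mg/kg i.p. Plasma was analysed by mass spectrometry (m/z) for parent and acid metabolite. Metabolite PK parameters (Tmax, T1/2, CL, Vss) were calculated on the parent dose. Clearance was referenced to 90 mL/min/kg liver blood flow, and Vss to 0.7 L/kg total body water.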
# NICD R2061A = NICD R2061A (Homo sapiens, UniProt P46531, R2060A); assay: Surface plasmon resonance, binding to mutated NICD; conditions: SPR
# Procedure, shortened: as §1
# [5] = test system: patient-derived esophageal adenocarcinoma xenograft (EAC29 and EAC47); assay: Patient-derived esophageal adenocarcinoma xenograft; assay type: in vivo
# Procedure, shortened: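 Patient-derived esophageal adenocarcinoma tumors were grown in NSG mice to 200 mm3 before treatment began. Mice then received daily i.p. doses of test compound (15 mg/kg), comparator inhibitor (20 mg/kg) or DMSO vehicle. After 24 days, tumors were harvested. Notch target gene transcription was measured by RT-qPCR (TaqMan) and normalized to TBP and HPRT.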
# NICD R2105A = NICD R2105A (Homo sapiens, UniProt P46531, R2104A); assay: Surface plasmon resonance, binding to mutated NICD; conditions: SPR, R2105 substituted by alanine
# Procedure, shortened: as §1
# [6] = test system: NICD in OE33 and 786-0 cells; assay: Western analysis of NICD levels; assay type: cell-based, human; conditions: Western analysis of lysates from ChIP assay cells
# Procedure, shortened: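 Lysates came from the same treated OE33 and 786-0 cells used for ChIP (DAPT 15 μM, test compound 25 μM, or DMSO). Western blots were probed with anti-Notch1, anti-cleaved Notch1 (Val1744) and anti-GAPDH antibodies.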
# D. rerio (zebrafish) = assay: Somite formation in zebrafish embryos; assay type: in vivo; conditions: embryos soaked in 40 μM IMR-1
# Procedure, shortened: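 Zebrafish embryos were exposed to test compound at 8 hpf and examined at 13 hpf in coronal view for somites. Controls were untreated, DMSO vehicle, and 100 pg human Notch1 intracellular domain mRNA-injected embryos. The percentage of embryos with somites was scored and compared by Fisher's exact test.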
# NICD R2096A = NICD R2096A (Homo sapiens, UniProt P46531, R2095A); assay: Surface plasmon resonance, binding to mutated NICD; conditions: SPR, R2096 substituted by alanine
# Procedure, shortened: as §1
# NICD R2071A = NICD R2071A (Homo sapiens, UniProt P46531, R2070A); assay: Surface plasmon resonance, binding to mutated NICD; conditions: SPR
# Procedure, shortened: as §1
# [7] = test system: Notch target genes (Hes-1, Hey-L) in OE33 and 786-0 cells; assay: RT-qPCR analysis of Notch target genes; assay type: cell-based, human
# Procedure, shortened: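 OE33 and 786-0 cells were treated, then Hes-1 and Hey-L were measured by reverse transcription and TaqMan qPCR. Values were normalized to TBP and HPRT and expressed relative to vehicle (DMSO) control set to 1.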
# [8] = test system: OE19 human esophageal adenocarcinoma cells; assay: OE19 xenograft model in nude mouse; assay type: in vivo; conditions: 15 mg/kg
# Procedure, shortened: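 Nude mice received 5 × 10^6 OE19 cells in the flank, and tumors developed over 4 weeks. Mice were treated with test compound at 15 mg/kg or DMSO control. Tumor establishment and body weight were monitored through treatment.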
# [9] = IMR-1A after IMR-1 i.p. 100 mg/kg, mice plasma
# Chain of Notch ternary complex (CSL, Notch1, Maml1 on DNA) (P46531 1754-2555 limits assumed): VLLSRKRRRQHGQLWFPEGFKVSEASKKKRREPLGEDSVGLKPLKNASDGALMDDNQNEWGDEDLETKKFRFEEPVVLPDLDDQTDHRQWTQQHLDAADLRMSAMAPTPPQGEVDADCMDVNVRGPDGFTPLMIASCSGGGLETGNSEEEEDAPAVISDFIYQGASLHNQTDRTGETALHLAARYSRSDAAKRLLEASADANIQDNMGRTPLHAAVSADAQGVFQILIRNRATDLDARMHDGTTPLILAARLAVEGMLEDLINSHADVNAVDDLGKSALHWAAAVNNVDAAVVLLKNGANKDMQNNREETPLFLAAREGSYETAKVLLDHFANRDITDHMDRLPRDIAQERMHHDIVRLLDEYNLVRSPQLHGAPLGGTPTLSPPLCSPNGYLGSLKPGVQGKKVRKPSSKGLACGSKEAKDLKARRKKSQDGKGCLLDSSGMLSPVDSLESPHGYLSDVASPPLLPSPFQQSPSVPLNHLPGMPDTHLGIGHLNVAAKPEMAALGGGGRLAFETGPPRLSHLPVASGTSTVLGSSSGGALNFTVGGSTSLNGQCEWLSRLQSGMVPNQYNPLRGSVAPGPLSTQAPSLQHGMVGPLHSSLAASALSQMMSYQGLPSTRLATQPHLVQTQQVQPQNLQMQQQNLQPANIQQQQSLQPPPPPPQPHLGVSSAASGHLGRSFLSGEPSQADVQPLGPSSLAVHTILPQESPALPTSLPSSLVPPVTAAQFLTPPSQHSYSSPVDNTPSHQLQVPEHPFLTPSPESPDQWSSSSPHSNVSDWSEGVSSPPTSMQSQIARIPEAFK
# Chain of Notch ternary complex (CSL, Notch1, Maml1 on DNA) (Q06330 whole entry partner): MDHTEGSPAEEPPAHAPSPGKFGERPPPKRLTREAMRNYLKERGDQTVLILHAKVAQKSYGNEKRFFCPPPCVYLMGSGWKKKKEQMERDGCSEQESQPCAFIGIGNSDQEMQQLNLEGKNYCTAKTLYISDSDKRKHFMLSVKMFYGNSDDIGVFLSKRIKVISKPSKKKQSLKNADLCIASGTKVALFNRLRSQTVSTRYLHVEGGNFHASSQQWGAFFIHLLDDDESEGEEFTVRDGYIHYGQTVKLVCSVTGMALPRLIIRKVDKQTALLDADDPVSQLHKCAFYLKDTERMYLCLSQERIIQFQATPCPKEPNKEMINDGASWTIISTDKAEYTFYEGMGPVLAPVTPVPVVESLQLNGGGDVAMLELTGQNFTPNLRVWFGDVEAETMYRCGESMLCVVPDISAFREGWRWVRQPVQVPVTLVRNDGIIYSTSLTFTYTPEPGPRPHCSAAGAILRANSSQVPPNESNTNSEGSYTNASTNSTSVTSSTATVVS
# Chain of Notch1 (NICD) (P46531 1754-2555 limits assumed): as the sequence (P46531 1754-2555 limits assumed) above
# Chain of NICD R2061A (P46531 1754-2555 R2060A): as the sequence (P46531 1754-2555 limits assumed) above, with R307A counted along it
# Chain of NICD R2071A (P46531 1754-2555 R2070A): as the sequence (P46531 1754-2555 limits assumed) above, with R317A counted along it
# Chain of NICD R2096A (P46531 1754-2555 R2095A): as the sequence (P46531 1754-2555 limits assumed) above, with R342A counted along it
# Chain of NICD R2105A (P46531 1754-2555 R2104A): as the sequence (P46531 1754-2555 limits assumed) above, with R351A counted along it
compound,measurement,setting,value
"C[C@H](NC(=O)Cc1cc(F)cc(F)c1)C(=O)N[C@H](C(=O)OC(C)(C)C)c1ccccc1 [DAPT, reference compound]",colony formation,[1],refractory
same,occupancy of Maml1 on the HES1 promoter,[2],decreased the occupancy
same,occupancy of Notch1 on the HES1 promoter,[2],decreased the occupancy
COc1cc(/C=C2/SC(=S)NC2=O)ccc1OCC(=O)O [IMR-1A],increase in potency with respect to IMR-1,[3]; in vitro NTC assay IC50,50 fold
same,IC50,[3],0.5 µM
same,mode of binding to Notch1,Notch1 (NICD),"non-covalent, reversible binding"
same,Kd,Notch1 (NICD),2.9 ± 0.6 µM
same,T1/2,[4]; [9],6.16 h
same,Tmax,[4]; [9],0.50 h
same,Vss relative to normal volume of total body water (0.7 L/kg),[4]; IMR-1A after IMR-1 i.v. 2 mg/kg,~ 4 fold
same,T1/2,"[4]; IMR-1A after IMR-1 i.v. 2 mg/kg, mice plasma",2.22 h
same,CL,"[4]; IMR-1A after IMR-1 i.v. 2 mg/kg, mice plasma, 2 mg/kg",7 mL/min/kg
same,time up to which plasma concentrations were quantifiable,[4]; after IMR-1 i.p. 100 mg/kg,up to 24 h
same,signal in plasma,[4],present
IMR-1,colony formation,[1],equally resistant
same,IC50,[3],26 µM
same,mode of binding to Notch1,Notch1 (NICD),"non-covalent, reversible binding"
same,Kd,Notch1 (NICD),11 ± 3 µM
same,Kd,NICD R2061A; NICD R2061A,35.6 µM
same,decrease in affinity relative to wild type NICD,NICD R2061A; R2061 replaced with alanine,approximately 5 fold
same,"expression level of Notch target genes (Hes1, HeyL, Notch3) in excised tumors","[5]; after 24 days of treatment, both PDX models",dramatically reduced
same,weight loss or visible signs of adverse effects,[5]; daily i.p. 15 mg/kg,without any significant weight loss or other visible signs of adverse effects
same,PDX tumor growth,"[5]; daily i.p., IMR-1 15 mg/kg or DAPT 20 mg/kg, 24 days, vs DMSO",significantly abrogated growth
same,general toxicity upon in vivo treatment,"[5]; in vivo treatment, summary statement",no general toxicity was observed
same,occupancy of Maml1 on the HES1 promoter,[2],decreased the occupancy
same,occupancy of Notch1 on the HES1 promoter,[2],did not affect the occupancy
same,effect of mutation on affinity,NICD R2105A,No effect
same,levels of NICD in cells,[6],does not change
same,embryos with disruption of somite formation,D. rerio (zebrafish),69.7%
same,effect of mutation on affinity,NICD R2096A,No effect
same,Kd,NICD R2071A; NICD R2071A,38.7 µM
same,decrease in affinity relative to wild type NICD,NICD R2071A; R2071 replaced with alanine,approximately 5 fold
same,Notch target gene transcription,"[7]; Hes-1, Hey-L, OE33 and 786-0",dose-dependent decrease
same,transcription of the housekeeping gene HPRT,[7]; treated cells,unaltered
same,signal in plasma,[4],no signal was detected
same,clinical signs,"[4]; single i.v. 2 mg/kg and i.p. 100 mg/kg, through last sample withdrawal",did not induce any clinical signs
same,adverse effects,[8],no observable adverse effects
same,tumor establishment,"[8]; nude mouse, OE19 cells, 4 weeks",readily blocks tumor establishment
same,body weight,[8]; throughout the treatment course,remained constant
